Experimental data as given in ChEMBL document CHEMBL1649483, “Molecular analysis of the gyrA and gyrB quinolone resistance-determining regions of fluoroquinolone-resistant Clostridium difficile mutants selected in vitro” (2009).

Experiments:
Type in all cases: functional
[1] = tested on: Clostridioides difficile; test: Antimicrobial activity against Clostridium difficile 630d selected after 4 ug/ml of moxifloxacin by Etest method
How it was run: (§1)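 Stable in vitro-selected mutant tested for gatifloxacin susceptibility by Etest, per the manufacturer's instructions, with an 8 μg/ml breakpoint. For selection, the parent was grown in antibiotic-free brain heart infusion (BHI) for 24 h at 35°C under anaerobic conditions. […] Later steps used double the MIC. Stability was confirmed by three subcultures.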

[2] = tested on: Clostridioides difficile; test: Antimicrobial activity against Clostridium difficile 630f selected after 4 ug/ml of moxifloxacin by Etest method; how it was run: as §1
[3] = tested on: Clostridioides difficile; test: Antimicrobial activity against Clostridium difficile 630g harboring GyrB […] mutant gene selected after 8 ug/ml of moxifloxacin by Etest method; how it was run: as §1
[4] = tested on: Clostridioides difficile; test: Antimicrobial activity against Clostridium difficile BI2c harboring GyrB Arg447Lys mutant gene selected after 2 ug/ml of moxifloxacin by Etest method; how it was run: as §1
[5] = tested on: Clostridioides difficile; test: Antimicrobial activity against Clostridium difficile BI2d harboring GyrB Arg447Lys and Asp426Asn mutant gene selected after 32 ug/ml of moxifloxacin by Etest method; how it was run: as §1
[6] = tested on: Clostridioides difficile; test: Antimicrobial activity against Clostridium difficile BI2f harboring GyrB Arg447Lys and Asp426Asn mutant gene selected after 32 ug/ml of moxifloxacin by Etest method; how it was run: as §1
[7] = tested on: Clostridioides difficile; test: Antimicrobial activity against Clostridium difficile C253A selected after 4 ug/ml of levofloxacin by Etest method; how it was run: as §1
[8] = tested on: Clostridioides difficile; test: Antimicrobial activity against Clostridium difficile CD5D harboring GyrB Ser416Ala mutant gene selected after 8 ug/ml of levofloxacin by Etest method
[9] = tested on: Clostridioides difficile; test: Antimicrobial activity against Clostridium difficile A422B selected after 4 ug/ml of levofloxacin by Etest method; how it was run: as §1
[10] = tested on: Clostridioides difficile; test: Antimicrobial activity against Clostridium difficile A422F harboring GyrB Leu451Phe mutant gene selected after 8 ug/ml of levofloxacin by Etest method; how it was run: as §1
[11] = tested on: Clostridioides difficile; test: Antimicrobial activity against Clostridium difficile A422I harboring GyrA Thr82Ile and GyrB Leu451Phe mutant genes selected after 8 ug/ml of levofloxacin by Etest method; how it was run: as §1
[12] = tested on: Clostridioides difficile; test: Antimicrobial activity against Clostridium difficile 630B selected after 4 ug/ml of levofloxacin by Etest method; how it was run: as §1
[13] = tested on: Clostridioides difficile; test: Antimicrobial activity against Clostridium difficile 630C selected after 4 ug/ml of levofloxacin by Etest method; how it was run: as §1
[14] = tested on: Clostridioides difficile; test: Antimicrobial activity against Clostridium difficile 630E harboring GyrA Ala118Val mutant gene selected after 8 ug/ml of levofloxacin by Etest method; how it was run: as §1
[15] = tested on: Clostridioides difficile; test: Antimicrobial activity against Clostridium difficile BI2F harboring GyrB Glu466Lys mutant gene selected after 8 ug/ml of levofloxacin by Etest method; how it was run: as §1
[16] = tested on: Clostridioides difficile; test: Antimicrobial activity against Clostridium difficile C253b selected after 2 ug/ml of moxifloxacin by Etest method
[17] = tested on: Clostridioides difficile; test: Antimicrobial activity against Clostridium difficile C253f selected after 4 ug/ml of moxifloxacin by Etest method
[18] = tested on: Clostridioides difficile; test: Antimicrobial activity against Clostridium difficile CD5 1-g harboring GyrA Ala92Glu and GyrB Ser416Ala mutant genes selected after 8 ug/ml of moxifloxacin by Etest method
[19] = tested on: Clostridioides difficile; test: Antimicrobial activity against Clostridium difficile CD5h harboring GyrA Ala118Ser, Thr82Ala and GyrB Ser416Ala mutant gene selected after 8 ug/ml of moxifloxacin by Etest method
[20] = tested on: Clostridioides difficile; test: Antimicrobial activity against Clostridium difficile CD5i harboring GyrA Ala118Ser, Thr82Ala and GyrB Ser416Ala mutant genes selected after 8 ug/ml of moxifloxacin by Etest method
[21] = tested on: Clostridioides difficile; test: Antimicrobial activity against Clostridium difficile A422a selected after 2 ug/ml of moxifloxacin by Etest method; how it was run: as §1
[22] = tested on: Clostridioides difficile; test: Antimicrobial activity against Clostridium difficile A422i harboring GyrA Asp81Asn mutant gene selected after 8 ug/ml of moxifloxacin by agar dilution method
[23] = tested on: Clostridioides difficile; test: Antimicrobial activity against Clostridium difficile 630b selected after 2 ug/ml of moxifloxacin by agar dilution method
[24] = tested on: Clostridioides difficile; test: Antimicrobial activity against Clostridium difficile 630e selected after 4 ug/ml of moxifloxacin by agar dilution method
[25] = tested on: Clostridioides difficile; test: Antimicrobial activity against Clostridium difficile BI2e harboring GyrB Arg447Lys and Asp426Asn mutant gene selected after 32 ug/ml of moxifloxacin by agar dilution method
[26] = tested on: Clostridioides difficile; test: Antimicrobial activity against Clostridium difficile CD5A harboring GyrB Ser416Ala mutant gene selected after 4 ug/ml of levofloxacin by agar dilution method
[27] = tested on: Clostridioides difficile; test: Antimicrobial activity against Clostridium difficile CD5D harboring GyrB Ser416Ala mutant gene selected after 8 ug/ml of levofloxacin by agar dilution method
[28] = tested on: Clostridioides difficile; test: Antimicrobial activity against Clostridium difficile CD5F harboring GyrB Ser416Ala mutant gene selected after 8 ug/ml of levofloxacin by agar dilution method
[29] = tested on: Clostridioides difficile; test: Antimicrobial activity against Clostridium difficile C253 expressing tcdA and tcdB gene by agar dilution method
[30] = tested on: Clostridioides difficile; test: Antimicrobial activity against Clostridium difficile A422A selected after 4 ug/ml of levofloxacin by agar dilution method
[31] = tested on: Clostridioides difficile; test: Antimicrobial activity against Clostridium difficile A422H harboring GyrA Thr82Ile and GyrB Leu451Phe mutant genes selected after 8 ug/ml of levofloxacin by agar dilution method
[32] = tested on: Clostridioides difficile; test: Antimicrobial activity against Clostridium difficile 630D harboring GyrA Ala118Val mutant gene selected after 8 ug/ml of levofloxacin by agar dilution method
[33] = tested on: Clostridioides difficile; test: Antimicrobial activity against Clostridium difficile 630E harboring GyrA Ala118Val mutant gene selected after 8 ug/ml of levofloxacin by agar dilution method
[34] = tested on: Clostridioides difficile; test: Antimicrobial activity against Clostridium difficile BI2B selected after 4 ug/ml of levofloxacin by agar dilution method
[35] = tested on: Clostridioides difficile; test: Antimicrobial activity against Clostridium difficile C253c selected after 2 ug/ml of moxifloxacin by agar dilution method
[36] = tested on: Clostridioides difficile; test: Antimicrobial activity against Clostridium difficile C253h harboring GyrA Ala118Ser mutant gene selected after 8 ug/ml of moxifloxacin by agar dilution method
[37] = tested on: Clostridioides difficile; test: Antimicrobial activity against Clostridium difficile CD5d harboring GyrB Ser416Ala mutant gene selected after 4 ug/ml of moxifloxacin by agar dilution method
[38] = tested on: Clostridioides difficile; test: Antimicrobial activity against Clostridium difficile CD5e harboring GyrB Ser416Ala mutant gene selected after 4 ug/ml of moxifloxacin by agar dilution method
[39] = tested on: Clostridioides difficile; test: Antimicrobial activity against Clostridium difficile CD5h harboring GyrA Ala92Glu and GyrB Ser416Ala mutant genes selected after 8 ug/ml of moxifloxacin by agar dilution method
[40] = tested on: Clostridioides difficile; test: Antimicrobial activity against Clostridium difficile CD5i harboring GyrA Ala118Ser, Thr82Ala and GyrB Ser416Ala mutant genes selected after 8 ug/ml of moxifloxacin by agar dilution method
[41] = tested on: Clostridioides difficile; test: Antimicrobial activity against Clostridium difficile A422f selected after 4 ug/ml of moxifloxacin by agar dilution method

Work on COc1c(N2CCNC(C)C2)c(F)cc2c(=O)c(C(=O)O)cn(C3CC3)c12 (stereo unspecified) [GATIFLOXACIN] yielded an MIC [1] of 2 µg/mL, an MIC [2] of 2 µg/mL and an MIC [3] of at least 32 µg/mL. It also gave an MIC [4] of 1.5 µg/mL, an MIC [5] of 6 µg/mL and an MIC [6] of 6 µg/mL. It also gave an MIC [7] of 0.5 µg/mL, an MIC [8] of 2 µg/mL and an MIC [9] of 1 µg/mL. For the same compound, the MIC [10] was 2 µg/mL, the MIC [11] was at least 32 µg/mL and the MIC [12] was 0.75 µg/mL. The MIC [13] was 0.75 µg/mL, the MIC [14] was 3 µg/mL and the MIC [15] was at least 32 µg/mL. It also gave an MIC [16] of 1 µg/mL, an MIC [17] of 1 µg/mL and an MIC [18] of 3 µg/mL. For the same compound, the MIC [19] was 16 µg/mL, the MIC [20] was 16 µg/mL and the MIC [21] was 1.5 µg/mL.
C[C@H]1COc2c(N3CCN(C)CC3)c(F)cc3c(=O)c(C(=O)O)cn1c23.C[C@H]1COc2c(N3CCN(C)CC3)c(F)cc3c(=O)c(C(=O)O)cn1c23.O [LEVOFLOXACIN] gave an MIC [22] of 64 µg/mL, an MIC [23] of 4 µg/mL and an MIC [24] of 4 µg/mL. The MIC [25] was 64 µg/mL, the MIC [26] was 1 µg/mL and the MIC [27] was 2 µg/mL. It also gave an MIC [28] of 2 µg/mL, an MIC [29] of 2 µg/mL and an MIC [30] of 1 µg/mL. It also gave an MIC [31] of 64 µg/mL, an MIC [32] of 8 µg/mL and an MIC [33] of 8 µg/mL. For the same compound, the MIC [34] was 1 µg/mL, the MIC [35] was 4 µg/mL and the MIC [36] was 64 µg/mL. For the same compound, the MIC [37] was 2 µg/mL, the MIC [38] was 2 µg/mL and the MIC [39] was 16 µg/mL. The MIC [40] was 64 µg/mL and the MIC [41] was 4 µg/mL.
